# Shown are actives, neighbours in structure and some others; about 1.8% of the full set was active somewhere.
# UBC9 SUMO inh: inhibitors of human SUMOylation (UBC9). P63279. HTRF SUMOylation assay, SAE1/SAE2 + UBC9, in vitro. inhibition, % at 35 µM. 290,000 tested, 0.36% active; in the data active means inhibition above about 50%, passing the limit was not always enough
# Target sequence (P63279 whole entry, looked up): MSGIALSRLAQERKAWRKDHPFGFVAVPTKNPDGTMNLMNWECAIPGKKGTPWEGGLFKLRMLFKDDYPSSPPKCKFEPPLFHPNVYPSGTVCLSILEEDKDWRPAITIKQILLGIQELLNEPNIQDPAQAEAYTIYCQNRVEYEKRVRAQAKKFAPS
# CSN inh: inhibitors of human CSN-mediated cullin deneddylation; Q92905; Purified CSN, SCF-Nedd8-OG deneddylation, fluorescence polarization; inhibition, % at 12.5 µM; 360,000 tested, 0.38% active;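 active means pattern-corrected inhibition above about 35%, with an unprinted fluorescence ratio check between 0.5 and 1.5, limit read from the data, passing the limit was not always enough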;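 further: 0% = enzyme with substrate and 100% = substrate without enzyme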
#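 test system = HEK293T-derived human Csn5 enzyme | amount = 0.24 nM Csn5 enzyme, final concentration | medium = Tris/NaCl/DTT buffer, pH 7.5 | schedule = 90 min reaction at room temperature | signal = FP | evaluation = inhibition of Csn5 cleavage, % | compound dosing = single dose of 12.5 µM compound with 0.25% DMSO | probe or stimulus = 10 nM SCFSkp2-Nedd8OG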
# Rpn11 block: blocks the human proteasome subunit Rpn11; human 26S proteasome, Ub4-pepOG fluorescence polarization; 20S core pre-blocked with epoxomicin; calls only at 20 µM; 360,000 tested, 0.59% active; AID 588493;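 active means inhibition at 20 µM, scaled to each plate's controls, above about 33%, limit read from the data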
# TPT1 inh: inhibitors of Candida albicans tRNA 2'-phosphotransferase TPT1; recombinant caTPT1, FP RNA substrate dephosphorylation; inhibition, % at 5 µM; 300,000 tested, 0.81% active; AID 1962;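 active means inhibition above the mean of all tested compounds plus 3 SD, set per screening campaign, cut at about 24% in these data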;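 further: plate controls were DMSO alone for no effect and ferristatin control at 100 nM for full effect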
# HNF4A DNA FP: change in binding of human HNF4 alpha to DNA; HNF4a-FITC DNA binding, fluorescence polarization, 1 h; P41235; 360,000 tested, 0.3% active; activity change, % at 10 µM; AID 1224865; in the data active means activity change above about 30%, passing the limit was not always enough
# SENP1 FRET inh: blocks the human SENP1 SUMO protease catalytic domain; Q9P0U3; recombinant SENP1 catalytic domain, CyPet-SUMO1-YPet FRET cleavage; inhibition, % at 10 µM; 360,000 tested, 0.21% active;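 active means inhibition at least 30% at 10 µM, raw YFP signal under a set limit, fluorescence ratio 0.5 to 1.5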;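 further: 0% = enzyme with DMSO and 100% = no enzyme wells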
# Target sequence (Q9P0U3 419-644 limits assumed): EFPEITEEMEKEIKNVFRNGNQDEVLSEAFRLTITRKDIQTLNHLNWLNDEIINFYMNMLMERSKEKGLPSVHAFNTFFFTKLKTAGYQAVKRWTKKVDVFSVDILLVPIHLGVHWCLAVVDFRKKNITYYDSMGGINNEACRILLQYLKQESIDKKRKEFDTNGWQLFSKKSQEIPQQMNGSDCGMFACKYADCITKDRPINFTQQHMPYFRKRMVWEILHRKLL
#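 Controls: no-enzyme wells low, DMSO-plus-enzyme wells high control. Test system: human recombinant His6-tagged SENP1 catalytic domain enzyme. Reagent: SFCypet-SUMO1-SFYpet FRET protein substrate, 25 nM final. Doses: one dose per compound, 10 µM, 0.5% DMSO. Detection: FRET, CFP and YFP emission. Timing: 50 min reaction at room temperature.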
# The depositor's hits bear a star; i = inactive; / = not tested or not shown; + = active, no number.
SMILES,UBC9 SUMO inh,CSN inh,Rpn11 block,TPT1 inh,HNF4A DNA FP,SENP1 FRET inh
Oc1ccc(Cl)cc1C=Nc1ccc2c3c(cccc13)CC2,57*,18,/,1,31,24
Oc1c(Cl)cc(Cl)cc1/C=N/NC(=S)NC1CC2C=CC1C2 (stereo not given),55*,9,i,16,1,-32
Cc1ccc(C2=CC(=O)C[C@H](c3ccc4c(c3)OCO4)C2)cc1,/,-2,i,/,-4,1
Cc1ccc2c(CSc3nnc4ccccn34)cc(=O)oc2c1C,7,2,i,4,0,3
C#CCN1C(=O)S/C(=C\c2cc3c(cc2OC)OCO3)C1=O,22,50*,/,9,56,-24
COC(=O)CC1C(=O)NCCN1C(=S)Nc1cccc(C(F)(F)F)c1 (stereo not given),5,9,i,1,-2,2
O=C1CSC(=S)N1N=Cc1c(F)cccc1Cl,/,5,i,/,4,3
Oc1c(/C=N/Nc2cccc3cccnc23)ccc2ccccc12,66*,-1,i,-1,3,-26
O=[N+]([O-])c1cc(C(F)(F)F)ccc1NCCCN1CCOCC1,-2,-3,i,-3,6,1
Cc1cc(C2C(C#N)=C(N)Oc3n[nH]c(C)c32)c(C)s1 (stereo not given),12,-2,i,-2,-1,1
O=C(CCN1C(=O)c2ccccc2C1=O)NC(=S)Nc1ccccc1,-6,-2,i,2,-2,1
Cc1cc(C)cc(N(CC(=O)N2CCN(c3ccccc3)CC2)S(=O)(=O)c2c(C)noc2C)c1,-2,-4,i,-2,1,5
O=c1c2cc(N3CCOCC3)ccc2[nH]c(=S)n1Cc1ccccn1,55*,5,i,-4,3,-51
Cc1nc(-c2ccccc2)sc1-c1nc(-c2ccncc2)ncc1S(=O)(=O)c1ccccc1,-13,5,i,-4,-2,-1
CC(Nc1ccc(F)cc1F)C(=O)NC(=O)NC1CCCCC1 (stereo not given),0,0,i,0,144*,-3
O=C(NCCc1ccc(Cl)cc1)C1CCC(=O)N(C2CCCCCC2)C1 (stereo not given),1,1,i,0,2,0
O=C(C[n+]1ccc(CCSc2ccc(F)cc2)cc1)c1ccccc1,18,105*,+,15,128,-23
O=c1cc(-c2ccc(O)cc2)oc2c(-c3c(O)cc(O)c4c(=O)cc(-c5ccc(O)cc5)oc34)c(O)cc(O)c12,/,3,i,/,-6,-2
Cc1ccc(C2=NOC(C)(c3nnc(-c4ccc(Cl)cc4)o3)C2)cc1 (stereo not given),6,1,i,0,36*,3
CCOC(=O)c1ccc(N2N=C(C)/C(=C/C=C/c3ccco3)C2=O)cc1,30,17,i,-1,1,0
O=C(Nc1ccc(Cl)c(Cl)c1)Nn1cnnc1,67*,5,i,/,-7,2
CCC(=O)N1N=C(c2cccs2)CC1c1ccc(C)cc1 (stereo not given),21,-1,i,0,7,2
CCN1C(=O)C(=CC=CN(C)c2ccccc2)SC1=S,/,64*,/,/,176,-31
O=C(c1ccc(-c2ccccc2)cc1)N1CCN(c2ccc3c(c2)C2CC3CCN2C(=O)OCc2ccccc2)CC1 (stereo not given),/,113*,i,/,-6,-1
c1ccc(CNc2c3c(nc4ncnn24)CCC3)cc1,-3,4,i,-4,63*,3
COc1ccc(C2=NN(c3ccccc3)C(=O)/C2=C\c2ccc(O)c(OC)c2)cc1,74*,0,i,7,6,3
CSC1=NC(=O)/C(=C\c2cccc3ccccc23)S1,-3,17,i,-1,-1,0
Cc1ccc(C(=O)Nc2ccc(Br)c(C(F)(F)F)c2)cc1,-19,4,i,-4,-7,3
CC1(C(=O)NCc2ccccc2)CSCC(=O)N1CCOc1ccccc1 (stereo not given),/,8,/,/,0,3
O=C(N/N=C/c1ccc(-c2ccc(Cl)c(C(=O)O)c2)o1)c1cc2c(ccc3ccccc32)o1,51*,26,i,0,-23,-37

# Screening results from PubChem BioAssay.
